Measured values taken from ChEMBL document CHEMBL1136796 (J Med Chem, 2003).
Each block holds one molecule with its values, some of them ahead of it.

Legend:
KB = assay: Cytotoxic activity against cellular metabolic activity of Cervix KB/HeLa tumor cell line using XTT proliferation assay after incubation with the compound for 48 h; assay type: functional, cell-based; conditions: Homo sapiens
SF-268 [1] = assay: Cytotoxic activity against cellular metabolic activity of Glioma SF-268 tumor cell line using XTT proliferation assay after incubation with the compound for 48 h; assay type: functional, cell-based; conditions: Homo sapiens, SF-268, 48 h
NCI-H460 [2] = assay: Tested for induction of cellular death in Human lung H-460 tumor cell line in Propidium Iodide Monolayer Assay; assay type: functional, cell-based
Outline: (§1)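 Propidium iodide monolayer assay: cells seeded at 1 × 10^5 or 5 × 10^4 cells/mL, 24 h recovery, drug in triplicate for 3–6 days by doubling time; PI 25 μg/mL added, fluorescence (ex 530/em 620 nm) read before and after freezing at −18 °C for 24 h; viable cells from the difference; % T/C versus concentration.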

MAXF401 cell line = assay: Tested for induction of cellular death in Human breast 401NL tumor cell line in Propidium Iodide Monolayer Assay; assay type: functional, cell-based; outline: as §1
MCF7 = assay: Tested for induction of cellular death in Human breast MCF-7 tumor cell line in Propidium Iodide Monolayer Assay; assay type: functional, cell-based; outline: as §1
LXFL 529 = assay: Tested for induction of cellular death in Human lung LXF 529L tumor cell line in Propidium Iodide Monolayer Assay; assay type: functional, cell-based; outline: as §1
[3] = test system: Lung LXF 629L tumor cell line; assay: Tested for induction of cellular death in Human lung LXF 629L tumor cell line in Propidium Iodide Monolayer Assay; assay type: functional, cell-based; outline: as §1
SF-268 [4] = assay: Tested for induction of cellular death in Human ZNS SF-268 tumor cell line in Propidium Iodide Monolayer Assay; assay type: functional, cell-based; outline: as §1
RKO [5] = assay: Cytotoxic activity against human colon adenocarcinoma RKO cells with ectopic inducible expression of cyclin-dependent kinase inhibitor p27kip1; assay type: functional, cell-based
RKO [6] = assay: Cytotoxic activity against human colon adenocarcinoma RKO cells without ectopic inducible expression of cyclin-dependent kinase inhibitor p27kip1; assay type: functional, cell-based
RXF 944 = assay: Tested for induction of cellular death in Human renal RXF 944L tumor cell line in Propidium Iodide Monolayer Assay; assay type: functional, cell-based; outline: as §1
LT12 tumor cell line [7] = assay: Antiproliferative activity against LT12 phenotype LT12 MDR tumor cell line; assay type: functional, cell-based; conditions: Rattus norvegicus
K562 = assay: In vitro inhibitory concentration against human chronic myelogenous leukemia K562 cell growth; assay type: functional, cell-based
L1210 [8] = assay: Antiproliferative activity against L1210 phenotype L1210 VCR tumor cell line; assay type: functional, cell-based; conditions: Mus musculus
L1210 [9] = assay: Antiproliferative activity against L1210 tumor cell line; assay type: functional, cell-based; conditions: Mus musculus
SK-OV-3 = assay: Cytotoxic activity against cellular metabolic activity of Ovary SKOV3 tumor cell line using XTT proliferation assay after incubation with the compound for 48 h; assay type: functional, cell-based; conditions: Homo sapiens, SK-OV-3, 48 h
P388/ADR = assay: Antiproliferative activity against P388 phenotype P388 ADR tumor cell line; assay type: functional, cell-based; conditions: Mus musculus
Tubulin [10] = target: T1, Tubulin (Sus scrofa, UniProt P02554+P02550); assay: In vitro inhibition of maximum porcine tubulin assembly rate after 20 min at 37 degrees C; assay type: functional
Sus scrofa = species: Sus scrofa; assay: In vitro inhibitory concentration against tubulin assembly; assay type: functional
Tubulin [11] = target: T1, Tubulin; assay: In vitro inhibitory concentration required to displace [3H]colchicine from its binding site on tubulin; assay type: protein assay
NCI-H460 [12] = assay: Cytotoxic activity against cellular metabolic activity of Lung NCI-H460 tumor cell line using XTT proliferation assay after incubation with the compound for 48 h; assay type: functional, cell-based; conditions: Homo sapiens, NCI-H460, 48 h
Outline: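 NCI-H460 human lung tumor cells seeded at 1 × 10^3 cells/well in microtiter plates and exposed to a range of compound concentrations for 48 h. Proliferation read as cellular metabolic activity by XTT. At least two replicates (n = 2); IC50 obtained from dose–response curves by nonlinear regression.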

LT12 tumor cell line [13] = assay: Antiproliferative activity against LT12 tumor cell line; assay type: functional, cell-based; conditions: Rattus norvegicus
P388 (Mus musculus) = assay: Antiproliferative activity against P388 tumor cell line
HeLa (Homo sapiens) = assay: Effective concentration required to arrest propidium iodide stained KB/HeLa cells in G2/M phase

SMILES: COc1ccc(C=C2c3ccccc3C(=O)c3ccccc32)cc1
IC50 (NCI-H460 [2]): 500 nM
IC50 (MAXF401 cell line): 300 nM
IC50 (MCF7): 560 nM
IC50 (LXFL 529): 260 nM
IC50 [3]: 130 nM
IC50 (SF-268 [4]): 890 nM
IC50 (RXF 944): 700 nM
IC50 (K562): 60 nM
IC50 (Tubulin [10]): 760 nM
IC50 (Sus scrofa): < 1000 nM

SMILES: CC(C)(C)c1cc(C=C2c3ccccc3C(=O)c3ccccc32)cc(C(C)(C)C)c1O
IC50 (K562): 39000 nM

SMILES: O=C1c2ccccc2C(=Cc2ccc(OCc3ccccc3)cc2)c2ccccc21
IC50 (K562): 22000 nM
IC50 (Tubulin [10]): > 10000 nM

SMILES: O=C1c2ccccc2C(=Cc2ccc([N+](=O)[O-])cc2)c2ccccc21
IC50 (K562): 3000 nM

SMILES: COc1ccc(CC2c3ccccc3C(=O)c3ccccc32)cc1O
IC50 (K562): 7000 nM
IC50 (Tubulin [10]): 2300 nM

SMILES: O=C1c2ccccc2C(=Cc2ccc(O)cc2)c2ccccc21
IC50 (K562): 800 nM
IC50 (Tubulin [10]): 2500 nM

SMILES: O=C1c2ccccc2C(=Cc2cc(O)c(O)c(O)c2)c2ccccc21
IC50 (K562): 20000 nM
IC50 (Tubulin [10]): > 10000 nM

SMILES: COc1cc(CC2c3ccccc3C(=O)c3ccccc32)cc(OC)c1
IC50 (Tubulin [10]): 10000 nM

SMILES: O=C1c2ccccc2C(=Cc2cc(Cl)cc(Cl)c2)c2ccccc21
IC50 (K562): 6000 nM
IC50 (Tubulin [10]): > 10000 nM

SMILES: O=C1c2ccccc2C(=Cc2ccc3c(c2)OCO3)c2ccccc21
IC50 (K562): 900 nM

SMILES: O=C1c2ccccc2C(=Cc2ccc(O)c(O)c2)c2ccccc21
IC50 (NCI-H460 [2]): < 10 nM
IC50 (MAXF401 cell line): 210 nM
IC50 (MCF7): 40 nM
IC50 (LXFL 529): 1620 nM
IC50 [3]: 260 nM
IC50 (SF-268 [4]): 1160 nM
IC50 (RXF 944): 30 nM
IC50 (K562): 60 nM
IC50 (Tubulin [10]): 1800 nM

SMILES: O=C1c2ccccc2C(=Cc2cc(Br)c(O)c(Br)c2)c2ccccc21
IC50 (K562): 160 nM
IC50 (Tubulin [10]): 480 nM

More lines, main results first:

IC50 (LT12 tumor cell line [7]): 90 nM
IC50 (K562): 250 nM
IC50 (L1210 [8]): 70 nM
IC50 (L1210 [9]): 50 nM
IC50 (P388/ADR): 110 nM
IC50 (Tubulin [10]): 430 nM
IC50 (Sus scrofa): 430 nM
IC50 (Tubulin [11]): 220 nM
IC50 (LT12 tumor cell line [13]): 120 nM
IC50 (P388 (Mus musculus)): 80 nM
EC50 (HeLa (Homo sapiens)): 234 nM
SMILES: COc1ccc(C=C2c3ccccc3C(=O)c3ccccc32)c(OC)c1O
IC50 (KB): 50 nM
IC50 (SF-268 [1]): 60 nM
IC50 (NCI-H460 [2]): 150 nM
IC50 (MAXF401 cell line): < 10 nM
IC50 (MCF7): 1850 nM
IC50 (LXFL 529): 70 nM
IC50 [3]: 50 nM
IC50 (SF-268 [4]): 40 nM
IC50 (RKO [5]): > 9000 nM
IC50 (RKO [6]): 50 nM
IC50 (RXF 944): < 10 nM
IC50 (SK-OV-3): 60 nM
IC50 (NCI-H460 [12]): 60 nM

IC50 (K562): 70 nM
IC50 (Tubulin [10]): 1200 nM
IC50 (Sus scrofa): 1200 nM
SMILES: COc1ccc(C=C2c3ccccc3C(=O)c3ccccc32)c(O)c1

IC50 (K562): > 20000 nM
SMILES: O=C1c2ccccc2C(=Cc2ccc(C(F)(F)F)cc2)c2ccccc21

IC50 (K562): 1400 nM
IC50 (Tubulin [10]): > 10000 nM
SMILES: COC(=O)c1cc(C=C2c3ccccc3C(=O)c3ccccc32)ccc1O

IC50 (K562): 730 nM
IC50 (Tubulin [10]): 910 nM
IC50 (Sus scrofa): < 1000 nM
SMILES: COc1cccc(C=C2c3ccccc3C(=O)c3ccccc32)c1O
IC50 (NCI-H460 [2]): 3330 nM
IC50 (MAXF401 cell line): 20 nM
IC50 (MCF7): 800 nM
IC50 (LXFL 529): 4450 nM
IC50 [3]: 2020 nM
IC50 (SF-268 [4]): 980 nM
IC50 (RXF 944): 360 nM

IC50 (K562): > 80000 nM
IC50 (Tubulin [10]): > 10000 nM
SMILES: COc1cc(CC2c3ccccc3C(=O)c3ccccc32)cc(OC)c1OC
